pIC50: −log10 of the molar value.
Experiments:
Plasmodium falciparum [1] = experiment: Antiprotozoal activity against chloroquine/pyrimethamine-resistant erythrocytic form of Plasmodium falciparum K1 assessed as parasite growth inhibition; assay type: functional, organism-based
Leishmania donovani [2] = experiment: Antiprotozoal activity against axenic amastigote form of Leishmania donovani MHOM/ET/67/L82 assessed as parasite growth inhibition; assay type: functional, organism-based
Leishmania tarentolae [3] = experiment: Antiprotozoal activity against promastigote form of Leishmania tarentolae P10 assessed as parasite growth inhibition after 48 hrs by MTT assay; assay type: functional, organism-based; conditions: P10, 48 h
Outline: (§1)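 Promastigotes of nonpathogenic lizard-infecting L. tarentolae strain P10, cultured in hemin-supplemented BHI medium; IC50 determined.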

[4] = system: Trypanosoma brucei rhodesiense; experiment: Antiprotozoal activity against trypomastigote form of Trypanosoma brucei rhodesiense STIB 900 assessed as parasite growth inhibition; assay type: functional, organism-based
[5] = Selectivity index, ratio of IC50 for rat L6 cells to ratio of IC50 for axenic amastigote form of Leishmania donovani MHOM/ET/67/L82; assay type: toxicity, cell-based; conditions: read-out: Selectivity Index
Trypanosoma cruzi [6] = experiment: Antiprotozoal activity against intracellular amastigote form of Trypanosoma cruzi Tulahuen C4 assessed as parasite growth inhibition; assay type: functional, organism-based
L6 = experiment: Cytotoxicity against rat L6 cells; assay type: cell-based
Outline: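 L6 rat skeletal myoblasts; cytotoxicity IC50 determined at the Swiss Tropical and Public Health Institute by an earlier standard protocol.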

[7] = Selectivity index, ratio of IC50 for rat L6 cells to ratio of IC50 for trypomastigote form of Trypanosoma brucei rhodesiense STIB 900; assay type: toxicity, cell-based; conditions: read-out: Selectivity Index
[8] = Selectivity index, ratio of IC50 for rat L6 cells to ratio of IC50 for chloroquine/pyrimethamine-resistant erythrocytic form of Plasmodium falciparum K1; assay type: toxicity, cell-based; conditions: read-out: Selectivity Index
Plasmodium falciparum [9] = experiment: Potency index, ratio of chloroquine IC50 to compound IC50 for chloroquine/pyrimethamine-resistant erythrocytic form of Plasmodium falciparum K1; assay type: functional
Leishmania donovani [10] = experiment: Antiprotozoal activity against Leishmania donovani assessed as parasite growth inhibition
Trypanosoma cruzi [11] = experiment: Antiprotozoal activity against Trypanosoma cruzi assessed as parasite growth inhibition; assay type: functional, organism-based
Outline: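 T. cruzi intracellular amastigote stage, Tulahuen C4 strain; assayed at the Swiss Tropical and Public Health Institute by an earlier standard protocol.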

Leishmania tarentolae [12] = experiment: Antiprotozoal activity against Leishmania tarentolae assessed as parasite growth inhibition; assay type: functional, organism-based; outline: as §1

pIC50 (Trypanosoma cruzi [11]) | Compound | pIC50 (Plasmodium falciparum [1]) | pIC50 (Leishmania donovani [2]) | pIC50 (Leishmania tarentolae [3]) | pIC50 [4] | selectivity ratio [5] | pIC50 (Trypanosoma cruzi [6]) | pIC50 (L6) | selectivity ratio [7] | selectivity ratio [8] | Ratio IC50 (Plasmodium falciparum [9]) | pIC50 (Leishmania donovani [10]) | pIC50 (Leishmania tarentolae [12])
– | COc1cc2c(cc1C(C)N(C)CCCc1ccccc1)C=CC(C)(C)O2 (stereo not drawn) | 5.91 | 4.07 | 5.05 | 5.50 | 0.19 | 5.04 | 4.79 | 5.12 | 13.5 | – | – | –
– | CCCCNC(C)c1cc2c(cc1OC)OC(C)(C)C=C2 (stereo not drawn) | 5.38 | – | 5.20 | 5.09 | – | 4.60 | 4.28 | 6.41 | 12.6 | – | – | –
– | COc1cc2c(cc1C(C)NC(=O)c1ccccc1)C=CC(C)(C)O2 (stereo not drawn) | 4.94 | 4.58 | 5.06 | 4.63 | 1.3 | 4.43 | 4.46 | 1.45 | 3.01 | – | – | –
– | COc1cc2c(cc1C(C)N1CCOCC1)C=CC(C)(C)O2 (stereo not drawn) | 5.00 | 3.83 | 4.91 | 4.02 | 1.06 | 3.96 | 3.80 | 1.63 | 15.9 | – | – | –
– | COc1cc2c(cc1C(C)NC(=O)Cc1ccccc1)C=CC(C)(C)O2 (stereo not drawn) | 4.51 | 4.27 | 5.11 | 3.99 | 1.6 | 4.35 | 4.06 | 0.83 | 2.79 | – | – | –
– | COc1cc2c(cc1C(C)N[C@@H](C)c1ccccc1)C=CC(C)(C)O2 (stereo partly drawn) | 6.43 | – | 5.05 | 5.29 | – | – | 4.78 | 3.23 | 44.4 | – | – | –
– | COc1cc2c(cc1C(C)NCC1CCCCC1)C=CC(C)(C)O2 (stereo not drawn) | 5.61 | 3.86 | 6.19 | 5.67 | 0.1 | 4.89 | 4.84 | 6.69 | 5.88 | – | – | –
– | CC(NCc1ccccc1)c1cc2c(cc1O)OC(C)(C)C=C2 (stereo not drawn) | 7.70 | – | 4.91 | 5.21 | – | – | 3.96 | 17.7 | 6760 | 10 | – | –
– | CCCCNC(C)c1cc2c(cc1OC)OC(C)(C)CC2 (stereo not drawn) | 5.49 | 4.97 | – | 5.11 | 5.5 | 4.42 | 4.23 | 7.54 | 18.3 | – | – | –
– | CCNC(C)c1cc2c(cc1OC)OC(C)(C)C=C2 (stereo not drawn) | 5.09 | 3.44 | 5.06 | 4.64 | 0.48 | 4.04 | 3.75 | 7.71 | 22 | – | – | –
– | COc1cc2c(cc1C(C)NC(=O)/C=C/c1ccccc1)C=CC(C)(C)O2 (stereo not drawn) | – | 4.58 | 5.75 | 4.44 | 4.1 | 4.64 | 3.97 | 2.99 | – | – | – | –
– | C/C=C(/C)C(=O)OC(C)c1cc2c(cc1OC)OC(C)(C)C=C2 (stereo not drawn) | 4.72 | 4.34 | 4.67 | 3.80 | 3 | 4.21 | 3.86 | 0.89 | 7.35 | – | – | –
– | CC(NCCCc1ccccc1)c1cc2c(cc1O)OC(C)(C)C=C2 (stereo not drawn) | 8.00 | – | 5.21 | 5.27 | – | – | 4.57 | 5.08 | 1820 | 25 | – | –
– | COc1cc2c(cc1C(C)NCCCc1ccccc1)C=CC(C)(C)O2 (stereo not drawn) | 6.07 | 4.00 | 6.66 | 5.99 | 0.01 | 4.87 | 5.97 | 1.05 | 1.27 | – | – | –
– | COc1cc2c(cc1C(C)OCc1ccccc1)C=CC(C)(C)O2 (stereo not drawn) | 5.02 | 4.67 | 5.82 | 4.12 | 2.1 | 4.35 | 4.36 | 0.58 | 4.64 | – | – | –
– | COc1cc2c(cc1C(C)NCc1ccccc1)C=CC(C)(C)O2 (stereo not drawn) | 6.19 | 3.80 | 5.62 | 5.62 | 0.13 | 4.47 | 4.68 | 8.83 | 32.8 | – | – | –

pIC50 (Trypanosoma cruzi [11]) | Compound | pIC50 (Plasmodium falciparum [1]) | pIC50 (Leishmania donovani [2]) | pIC50 (Leishmania tarentolae [3]) | pIC50 [4] | selectivity ratio [5] | pIC50 (Trypanosoma cruzi [6]) | pIC50 (L6) | selectivity ratio [7] | selectivity ratio [8] | Ratio IC50 (Plasmodium falciparum [9]) | pIC50 (Leishmania donovani [10]) | pIC50 (Leishmania tarentolae [12])
– | CCCCCCCCCCCCCCCCOP(=O)([O-])OCC[N+](C)(C)C [MILTEFOSINE] | – | – | – | – | – | – | – | – | – | – | 6.44 | –
– | COc1ccc(CNC(C)c2cc3c(cc2OC)OC(C)(C)C=C3)cc1 (stereo not drawn) | 6.03 | 3.65 | 5.01 | 5.62 | 0.07 | 4.48 | 4.83 | 6.13 | 16 | – | – | –
– | COc1cc2c(cc1C(C)OC/C=C/c1ccccc1)C=CC(C)(C)O2 (stereo not drawn) | – | 4.64 | 6.07 | 4.02 | 2.8 | 4.14 | 4.19 | 0.68 | – | – | – | –
– | CCN(CC)CCCC(C)NC(C)c1cc2c(cc1OC)OC(C)(C)C=C2 (stereo not drawn) | 5.62 | – | 5.49 | 5.73 | – | 4.45 | 4.38 | 22.5 | 17.5 | – | – | –
– | COc1cc2c(cc1C(C)N[C@H](C)c1ccccc1)C=CC(C)(C)O2 (stereo partly drawn) | 6.14 | – | 5.06 | 5.69 | – | – | 4.80 | 7.85 | 22.1 | – | – | –
5.80 | O=C(Cn1ccnc1[N+](=O)[O-])NCc1ccccc1 [BENZNIDAZOLE] | – | – | – | – | – | – | – | – | – | – | – | –
– | COc1cc2c(cc1C(C)NC/C=C/c1ccccc1)C=CC(C)(C)O2 (stereo not drawn) | 5.36 | 4.20 | 5.49 | 5.23 | 0.23 | 5.09 | 4.84 | 2.5 | 3.32 | – | – | –
– | COc1cc2c(cc1C(C)NCCCc1ccccc1)CCC(C)(C)O2 (stereo not drawn) | 5.67 | – | 3.89 | 5.64 | – | 5.27 | 5.58 | 1.15 | 1.23 | – | – | –
– | COc1cc2c(cc1C(C)NCc1ccccc1)CCC(C)(C)O2 (stereo not drawn) | 5.82 | 5.43 | 3.57 | 5.30 | 4.1 | 4.88 | 4.82 | 3.08 | 10.1 | – | – | –
– | COc1cc2c(cc1C(C)NCCc1ccccc1)CCC(C)(C)O2 (stereo not drawn) | 5.60 | 5.76 | 3.90 | 5.38 | 8.4 | 4.92 | 4.84 | 3.48 | 5.8 | – | – | –
– | COc1cc2c(cc1C(C)OCCc1ccccc1)C=CC(C)(C)O2 (stereo not drawn) | 4.22 | 4.20 | 5.93 | 3.74 | 1.9 | 4.25 | 3.91 | 0.69 | 2.08 | – | – | –
– | COc1cc2c(cc1C(C)NCCCCc1ccccc1)CCC(C)(C)O2 (stereo not drawn) | 5.87 | 6.24 | 4.04 | 5.74 | 9.3 | 5.30 | 5.28 | 2.87 | 3.94 | – | – | –
– | COc1cc2c(cc1C(C)NCCCCc1ccccc1)C=CC(C)(C)O2 (stereo not drawn) | 5.85 | 4.14 | 6.11 | 5.50 | 0.07 | 5.38 | 5.33 | 1.5 | 3.35 | – | – | –
– | N=C(N)c1ccc(OCCCCCOc2ccc(C(=N)N)cc2)cc1 [PENTAMIDINE] | – | – | – | – | – | – | – | – | – | – | – | 7.52
– | COc1cc2c(cc1C(C)NCCc1ccccc1)C=CC(C)(C)O2 (stereo not drawn) | 5.62 | 3.90 | 5.98 | 5.65 | 0.12 | 5.04 | 4.81 | 6.93 | 6.34 | – | – | –
– | COc1cc2c(cc1C(C)N1CCCC1)C=CC(C)(C)O2 (stereo not drawn) | 4.79 | 3.57 | 4.73 | 4.39 | 0.66 | 4.17 | 3.75 | 4.31 | 10.8 | – | – | –
